# Bioassay records as filed in PubChem.
# Most compounds without a hit are left out; they make up all but 2% or so of the library.
# T cell HTS: T cell immune modulators affecting CD8 T cell-vesicle binding | AID 2052 | response (vesicle binding), % at 7 µM | 330,000 tested, 0.068% active | 2C CD8+ T cell-vesicle binding, flow cytometry; active compounds read low;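 active means response, share of CD8 T cells binding vesicles, and their 90th percentile fluorescence all below set limits, cut at about 80% in these data, passing the limit was not always enough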;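 further: values below 100% mean blocked vesicle binding to the CD8+ T cells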
#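 Benchmarks: naked versus QL9-loaded vesicles / Assay system: purified 2C TCR transgenic mouse naive CD8+ T cells / Technique: high-throughput flow cytometry with anti-B7-1 and anti-CD8 staining / Timing: Cell–vesicle co-incubation 1.5 h at 37 °C, staining 20 min on ice / Read-out: percent CD8+ FL2 mean versus row control / Probe or stimulus: QL9-loaded Drosophila micro-vesicles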
# NR2E3 ag-1: agonists of human nuclear receptor NR2E3 | Q9Y5X4 | GST-NR2E3/biotin-RetCOR TR-FRET, 1536-well | inhibition of corepressor binding, % at 4.78 µM | 320,000 tested, 0.12% active;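 active means percent inhibition above the cutoff of mean plus 3 SD of all tested compounds, set per screening campaign, cut at about 20% in these data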;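 further: 0% = DMSO wells and 100% = biotin wells as full block of FRET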
# Target sequence (Q9Y5X4 whole entry, looked up): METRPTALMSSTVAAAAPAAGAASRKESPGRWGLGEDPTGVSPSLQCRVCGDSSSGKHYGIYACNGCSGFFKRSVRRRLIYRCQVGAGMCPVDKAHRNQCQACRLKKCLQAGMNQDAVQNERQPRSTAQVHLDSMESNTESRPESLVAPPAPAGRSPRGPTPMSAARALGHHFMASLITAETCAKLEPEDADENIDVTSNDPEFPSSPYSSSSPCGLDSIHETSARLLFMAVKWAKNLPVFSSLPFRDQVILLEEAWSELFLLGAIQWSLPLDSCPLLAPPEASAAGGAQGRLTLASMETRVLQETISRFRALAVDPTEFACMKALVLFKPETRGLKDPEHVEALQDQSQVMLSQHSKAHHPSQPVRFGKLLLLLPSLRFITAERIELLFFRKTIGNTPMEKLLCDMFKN
#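 System: GST-NR2E3 and biotin-RetCOR proteins; probe or stimulus: 7 nM biotin-RetCOR; doses: compound at 4.8 µM, single dose; schedule: Compound–protein incubation for 5 h at 4 °C; detection: time-resolved FRET; read-out: percent inhibition; controls: biotin wells as high control, 0.6% DMSO wells as low control; format: 1536-well plates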
# GAA850 FXN act: frataxin GAA850 promoter activation | 360,000 tested, 0.56% active | activation, % at 6 µM | HEK293 lucGAA850 FXN promoter luciferase reporter, 24 h; percent of 10 µM SAHA response;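 active means activation above the average of all compounds screened plus 3 SD, cutoff fixed separately per campaign, cut at about 7.5% in these data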;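 further: 0% = DMSO wells and 100% = 10 µM SAHA wells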
# Myeloid diff 2: myeloid differentiation induction. 360,000 tested, 1% active. calls only at 10 µM. ER-HoxA9 myeloid progenitors, lysozyme-GFP differentiation, flow cytometry;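 active means normalized GFP-positive differentiation at or above the plate's own cutoff, the solvent-only control mean plus 3 SD; inconclusive means no clear call, values can overlap the other calls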;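 further: cells exposed to compound for four days before flow analysis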
# NR2E3 ag-2: activates human NR2E3 receptor. CHO-S Gal4-NCOR/VP16-NR2E3 two-hybrid, luciferase. 360,000 tested, 0.35% active. Q9Y5X4. AID 602229. inhibition of corepressor binding, % at 3.98 µM;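 active means inhibition above the mean of all tested compounds plus 3 SD, cut at about 70% in these data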;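 further: 0% = DMSO with NR2E3 transfected cells and 100% = cells lacking NR2E3 construct; higher means lower luciferase signal from less NR2E3 corepressor binding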
# NR2E3 ag conf: NR2E3 agonism confirmed in two-hybrid assay | 2,300 tested, 51% active | inhibition, % at 3.98 µM | CHO-S mammalian two-hybrid NR2E3-NCOR, luciferase luminescence | shares compounds with NR2E3 ag-2;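 active means average inhibition above a cutoff equal to the mean inhibition of all tested compounds plus one SD, cut at about 70% in these data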;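 further: 0% = DMSO in NR2E3 cells and 100% = DMSO in cells lacking NR2E3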
# VP16 counter: counter-screen for NR2E3 agonists: GAL4-VP16 reporter inhibitors; shares compounds with NR2E3 ag-2; 2,300 tested, 29% active; CHO-S GAL4-VP16 luciferase reporter, luminescence; inhibition, % at 3.98 µM;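 active means mean inhibition above a cutoff equal to the average over all tested compounds plus one standard deviation, cut at about 70% in these data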;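 further: luciferase from a UAS reporter driven by GAL4-VP16 transactivation; 0% = DMSO with VP16-transfected cells and 100% = DMSO with cells lacking VP16; higher means less reporter light so more repression of VP16 activity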
# An asterisk follows results filed as active; i = inactive; u = inconclusive; x = no result given.
SMILES,T cell HTS,NR2E3 ag-1,GAA850 FXN act,Myeloid diff 2,NR2E3 ag-2,NR2E3 ag conf,VP16 counter
O=C(c1ccc2c(=O)n3c(nc2c1)CCCCC3)N1CCN(c2ccc(F)cc2)CC1,83,-2,2,i,10,x,x
CCc1ccc(-c2nc(CSCC(=O)N3CCN(c4ncccn4)CC3)c(C)o2)cc1,193,1,-5,u,66,71*,63
O=C(O)Cn1cnc2c(OCc3ccccc3)ncnc21,646,x,0,i,-21,x,x
CCc1ccc2c(c1)NC(=O)C2(C)Cc1ccc(C(F)(F)F)nc1 (configuration not stated),x,x,3,i,-23,x,x
CC1(C)CC(=O)C=C(Nc2ccccc2N)C1,290,4,0,i,-10,x,x
CCn1c(=O)c(C(=O)NCCc2ccccc2)c(O)c2ccccc21,455,1,1,i,-46,x,x
N#CC1=C(N)SC(N)=C(C#N)C1Cc1ccccc1,370,15,2,i,-20,x,x
Cc1ccc(S(=O)(=O)C(NC(=O)c2ccccc2)=C(Cl)Cl)cc1,i,0,-3,i,22,x,x
CC(Sc1nc2ccccc2c(=O)n1C)C(=O)N(C)C1CCCCC1 (configuration not stated),710,1,-1,i,95*,92*,76*
Cc1nc2c(-c3ccc(Cl)cc3)c(C)[nH]n2c(=O)c1Cc1ccccc1,379,1,-5,i,88*,99*,57
C#Cc1cccc(C(=O)N2CCCC(C(=O)c3ccc(OC)cc3C)C2)c1 (configuration not stated),469,-2,2,i,-4,x,x
O=C(NCc1ccccc1)c1cc(-c2cccs2)on1,120,2,3,i,-110,x,x
C[C@H]1CN([C@@H](C)CO)C(=O)c2cc(Br)cnc2O[C@H]1CN(C)C(=O)c1ccc2c(c1)OCO2,x,x,2,i,-12,x,x
CC(C)CC(N)c1csc(NC(=O)c2cc(C(C)(C)C)nn2Cc2ccccc2)n1 (configuration not stated),x,x,-12,i,52,14,7
COCCCC1CCN(C(=O)c2cc(COc3ccc(C)nc3)on2)CC1,593,-4,-4,i,62,21,30
c1ccc(-c2nnc3sc(CN4CCc5ccccc54)cn23)cc1,462,-1,1,i,51,30,12
CN(C(=O)C(C)(C)C)c1ccc(OCC(=O)N2CCc3ccccc3C2)cc1,239,-4,-2,i,76*,62,63
CSC(=Nc1ccccc1)C(C#N)c1nc2ccccc2[nH]1 (configuration not stated),618,3,7,i,-1,x,x
CC(=O)c1c(C)nc2ccccc2c1N,154,-1,1,i,8,x,x
COc1ccc(NC(=O)C(c2ccc(C#N)cc2)n2c(=O)c(-c3cc4ccccc4[nH]3)nc3ccccc32)cc1 (configuration not stated),x,x,x,i,x,x,x
CCCCCOc1ccc(Br)cc1CSC(=N)N,x,x,-6,u,61,90*,59
COc1ccc(NC(=O)COC(=O)Cn2cnc3ccccc32)cc1,144,x,1,i,-5,x,x
CC(NC(=S)NC1CCCCC1)c1ccc(C(C)(C)C)cc1 (configuration not stated),214,-1,-4,x,17,x,x
CC(=O)C[C@H]1c2cc(C(F)(F)F)ccc2S(=O)(=O)N1c1ccc(N(C)C)cc1,562,3,2,i,-43,x,x
COc1ccc(CNS(=O)(=O)c2ccc3c(c2)CCN3C(=O)C2CC2)cc1,865,1,0,i,49,58,48
SMILES,T cell HTS,NR2E3 ag-1,GAA850 FXN act,Myeloid diff 2,NR2E3 ag-2,NR2E3 ag conf,VP16 counter
Cc1ccc(C(=O)N/C(=C\c2ccc(-c3cccc([N+](=O)[O-])c3)o2)C(=O)NCCCN(C)C)cc1,200,-4,1,i,-22,x,x
CCc1nc2c(OCc3ccc(C(=O)N(C)C)cc3)cccn2c1N(C)C(=O)c1ccc(C)cc1,x,x,-1,i,6,x,x
Cn1nc(C2CC2)cc1NC(=O)C1(C)CCN1C(=O)CCc1ccccc1 (configuration not stated),x,x,-1,i,-3,x,x
O=C(Cn1cnc2ccccc21)Nc1ccc(SC(F)F)cc1,154,4,1,i,68,94*,78*
CC(NC(=O)CSc1nc(=O)cc(N)n1-c1ccccc1)c1ccccc1 (configuration not stated),258,-1,2,i,3,x,x
c1ccc(CNC2CC3CCC2C3)cc1 (configuration not stated),x,x,1,i,-8,x,x
COc1cccc(CNc2nc(NCc3ccccc3)nc3ccsc23)c1,x,x,-2,i,60,51,53
CCOc1ccccc1-n1c(SCC(=O)Nc2ccccc2C(=O)O)nc2ccccc2c1=O,140,3,-9,i,50,48,15
c1csc(CNc2ncnc3sccc23)c1,223,-1,2,i,72*,84*,66
COc1cc(C2CC(=O)c3c([nH]c(C(=O)OCCOC(C)C)c3C)C2)cc(OC)c1OC (configuration not stated),105,3,-2,u,53,53,56
CCN(CC)CCNC(=O)C(=O)Nc1cc2c3c(c1)CCC(=O)N3CCC2,344,0,1,i,75*,-9,-14
COc1cc(S(=O)(=O)NC2CCCCC2)ccc1F,285,0,5,i,-11,x,x
COc1cccc(CNC(=O)[C@@H]2CCCN2C(=O)[C@@H]2CCCN2)c1,x,x,x,i,-15,x,x
Cc1ccc(NC(=O)COc2ccc(N(C)C(=O)C(C)(C)C)cc2)cc1S(=O)(=O)N1CCCCC1,306,x,-3,i,63,0,44
C[C@H](CO)N1C[C@H](C)[C@@H](CN(C)Cc2ccc(Oc3ccccc3)cc2)Oc2cc(Br)ccc2S1(=O)=O,x,x,3,i,3,x,x
CN(c1ccccc1)S(=O)(=O)c1ccc(C(=O)N2CCN(c3ccccc3)CC2)cc1,x,x,-2,i,-5,x,x
COc1cc2c(cc1OC)C(c1ccc3c(c1)Cc1ccccc1-3)OC(=O)C2 (configuration not stated),x,x,2,i,-124,x,x
Cc1nc(NCCc2ccccc2)c2oc3ccccc3c2n1,436,1,-1,i,72*,91*,76*
Cn1nc(C(F)(F)F)c(/C=N/OC(=O)c2ccccc2)c1SCc1ccccc1Cl,545,-5,-1,i,65,71*,70
CN(c1ccccc1)S(=O)(=O)c1cccc(NC(=O)c2ccncc2)c1,182,-3,-1,i,53,38,45
COc1ccccc1C(=O)Nc1nc2ccccc2s1,214,1,-12,i,66,65,52
Cc1ccc(NS(=O)(=O)c2ccc(-c3cnc(C4CC4)o3)cc2)cc1,297,-4,-3,u,37,x,x
